Source: PubChem BioAssay AID493070 (Broad Institute, 2011)
Unmarked numbers belong to inactive results. Calls of active or inactive are those of the source.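 The calls were made as follows: active = growth signal loss with fitted half-maximal concentration up to ten times the top valid dose; inconclusive = flat curve with 30 to 70% inhibition, or poor fit; inactive = the rest, including opposite-direction effects.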

test: single-agent antifungal toxicity against Candida – Alamar Blue fluorescence, dry powder, set 5, counter-screen, dose response (AID 493070); conditions: C. albicans CaCi-2 growth, 48 h; series mostly up to 26 µM; activity change, negative = inhibition: at the top concentration
Procedure, shortened: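 System – C. albicans CaCi-2 grown without fluconazole · Buffer or medium – RPMI synthetic defined medium · Dosing – test compound delivered to wells by pin transfer · Times – 48 h growth at 37 °C, 2 h dye step · Signal – Alamar Blue fluorescence at 1:200 final, excitation 544 nm, emission 590 nm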

SMILES	activity change, negative = inhibition	outcome
CC1CCN(C(=O)Cn2c3ccccc3c3nc4n(c(=O)c32)CCCS4)CC1	1.1%	–
O=C(Cn1c2ccc(F)cc2c2nc3n(c(=O)c21)CCS3)N1CCCC1	2.6%	–
O=C(O)Cn1nc(-c2ccccc2)c2ccccc21	-0.226%	–
O=C(Cn1c2ccccc2c2nc3n(c(=O)c21)CCS3)N1CCCC1	–	inactive
CCN(CC)C(=O)Cn1c2ccccc2c2nc3n(c(=O)c21)CCS3	–	inactive
O=C(Cn1c2ccccc2c2ccncc21)N1CCCCC1	-14%	–
CC1CCN(C(=O)Cn2c3ccc(F)cc3c3nc4n(c(=O)c32)CCCS4)CC1	1.51%	–
O=C(Cn1c2ccccc2c2nc3n(c(=O)c21)CCS3)N1CCOCC1	-2.95%	–
COC(=O)Cn1nc(-c2ccccc2)c2ccccc21	-4.87%	–
CCN(CC)C(=O)Cn1c2ccc(F)cc2c2nc3n(c(=O)c21)CCS3	3.09%	–
COc1ccc2c(c1)c1nc3n(c(=O)c1n2CC(=O)N1CCC(C)CC1)CCS3	0.019% [at 2.6 µM]	–
O=C(Cn1c2ccccc2c2nc3n(c(=O)c21)CCS3)NCCc1ccc(Cl)cc1	2.63%	–
COc1ccc2c(c1)c1nc3n(c(=O)c1n2CC(=O)N1CCC(Cc2ccccc2)CC1)CCS3	2.34%	–
COC(=O)Cn1nc(-c2ccc(C)cc2)c2ccccc21	-1%	–
O=c1c2[nH]c3ccc(F)cc3c2nc2n1CCS2	1.87%	–
COc1ccc(NC(=O)Cn2c3ccccc3c3nc4n(c(=O)c32)CCS4)cc1	-4.77%	–
COC(=O)Cn1c(-c2ccccc2)nc2ccccc21	0.011%	–
O=C(Cn1c2ccccc2c2nc3n(c(=O)c21)CCCS3)c1ccc(F)cc1	2.75%	–
